Rows were chosen to be rich in hits. Some 1.5% of all compounds tested hit in one or more screens of this group.
PKA-R1A act: activators of PKA-R1A holoenzyme, primary screen, biochemical, fluorescence polarization, Cy5-IP20, bovine R1A, mouse PKAc | cAMP-dependent protein kinase type I-alpha regulatory subunit (Bos taurus) + … | PKA-R1A dissociation; scaled: DMSO 0%, 113 µM cGMP 100% | activation, % at 11.4 µM | actives 0.083% (n = 340,000) | AID 504707, 2011;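 active = percent activation above the mean of all tested compounds plus 3 SD, cut at about 19% in these data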;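 also: higher means more PKAc released from R1A so a rise in polarization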
Rin1 Abl inh: inhibitors of Rin1-Abl protein binding, primary screen, biochemical, TR-FRET. actives 0.4% (n = 360,000). AID 588664, 2011. Tyrosine-protein kinase ABL1 (Homo sapiens) + Ras and Rab interactor 1 (Homo sapiens), …. inhibition, % at 7.35 µM; in the data active = inhibition above about 5%, passing the limit was not always enough
TbMetRS inhib: T. brucei MetRS inhibitors, primary screen, biochemical, luminescence. actives 0.4% (n = 360,000). inhibition, % at 11.9 µM. methionyl-tRNA synthetase (Trypanosoma brucei brucei). purified T. brucei MetRS, ATP depletion, Kinase-Glo luminescence;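 active = inhibition above a per-plate cutoff of the control wells' mean inhibition plus 3 SD, cut at about 5.5% in these data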
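Test system: purified T. brucei MetRS enzyme. Also added: ATP, methionine and E. coli bulk tRNA substrates. Compound: 11.9 µM single point. Schedule: 15 min enzyme-compound preincubation, 2 h reaction, 10 min detection, 25 °C. Signal: luciferase luminescence of residual ATP, Kinase-Glo. Evaluation: percent inhibition versus plate control medians. Controls: DMSO wells, low control.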
H9c2 protect: cardioprotection against H2O2-induced cell death, primary screen, uHTS, H9c2 cells, ATPLite luminescence | H9c2 cardiomyocytes, H2O2 injury protection, 2 h | protection from H2O2 cell death, % at 20 µM | actives 0.63% (n = 360,000) | AID 588492, 2011;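 active = compounds giving at least 50% protection of heart cells from peroxide-induced death in the single-dose screen, raw or plate-pattern-corrected value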
PKA-R2B activ: activators of PKA-R2B holoenzyme, primary screen, biochemical, fluorescence polarization, Cy5-IP20, human; actives 0.079% (n = 340,000); PKA-R2B holoenzyme dissociation; R2B truncated from residue 108, S112A mutant; 0% DMSO only, 100% 113 µM cGMP; activation, % at 11.4 µM;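 active = activation above a cutoff set at the mean over all compounds plus 3 SD, cut at about 18% in these data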;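 also: higher means more holoenzyme dissociation and a rise in polarization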
Target sequence (P31323 whole entry, looked up, other chains not shown, the tested form may be a part): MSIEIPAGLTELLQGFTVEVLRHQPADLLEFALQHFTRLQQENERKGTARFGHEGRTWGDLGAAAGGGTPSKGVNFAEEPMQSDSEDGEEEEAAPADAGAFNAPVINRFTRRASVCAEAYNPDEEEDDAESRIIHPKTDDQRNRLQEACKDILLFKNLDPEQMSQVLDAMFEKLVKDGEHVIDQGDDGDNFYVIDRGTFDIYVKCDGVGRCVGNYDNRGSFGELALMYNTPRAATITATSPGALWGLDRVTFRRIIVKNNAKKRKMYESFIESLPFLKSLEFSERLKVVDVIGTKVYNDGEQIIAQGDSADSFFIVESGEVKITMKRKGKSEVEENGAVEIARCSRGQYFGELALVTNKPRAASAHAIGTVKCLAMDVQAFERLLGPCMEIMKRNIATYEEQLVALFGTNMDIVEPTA
R2B FP artifact: fluorescence polarization artefacts, biochemical, artefact control for PKA-R2B activator project | AID 504796, 2011 | shares compounds with PKA-R2B activ | actives 6% (n = 270) | activation, % at 11.4 µM | FP artifact counterscreen; in the data active = activation above about 20%;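 also: Cy5 labelled IP20 peptide probe with compound but no PKA protein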
PKA-R2B confirm: activators of PKA-R2B holoenzyme, confirmation, biochemical, fluorescence polarization, human. PKA-R2B complex, activation. actives 9% (n = 270). activation, % at 11.4 µM. shares compounds with PKA-R2B activ. AID 504797, 2011; in the data active = activation above about 19%
Target sequence (P31323 whole entry, looked up): as the sequence (P31323 whole entry, looked up, other chains not shown, the tested form may be a part) above
R1A FP artifact: FP signal interference without PKA proteins, confirmation, artefact control for PKA-R1A activator project, biochemical, fluorescence polarization, triplicate; shares compounds with PKA-R1A act; Cy5-IP20 peptide alone, fluorescence polarization artifact counterscreen; activation, % at 11.4 µM; actives 7% (n = 280); AID 504799, 2011;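 active = mean activation over triplicate runs exceeds the adjusted cutoff derived for the parent primary screen, cut at about 19% in these data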;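 also: no PKA protein present so any polarization rise reflects compound interference; higher means stronger polarization artifact and likely false positive in parent screen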
PKA-R1A confirm: activators of PKA-R1A holoenzyme, confirmation, biochemical, fluorescence polarization, Cy5-IP20, triplicate; AID 504800, 2011; shares compounds with PKA-R1A act; activation, % at 11.4 µM; actives 9% (n = 280); PKA-R1A holoenzyme dissociation;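 active = mean activation over replicate wells exceeds the adjusted hit threshold taken from the earlier primary screen, cut at about 20% in these data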
Hits are given with their value.

`COc1cc(NC(=O)c2cc(-c3ccco3)on2)cc(OC)c1OC` gave PKA-R1A act 18.9, Rin1 Abl inh inactive, TbMetRS inhib inactive, H9c2 protect inactive, PKA-R2B activ inactive, R1A FP artifact inactive and PKA-R1A confirm inactive.
Screening CCOc1cc(/C=N/n2c(C)nc3ccccc3c2=O)ccc1O returned PKA-R1A act inactive, Rin1 Abl inh inactive, TbMetRS inhib inactive, H9c2 protect inactive, PKA-R2B activ 19.8, R2B FP artifact inactive and PKA-R2B confirm inactive.
Screening COc1cc(C2SCC(=O)N2Cc2ccccc2)cc(OC)c1OC (stereo unspecified) returned PKA-R1A act inactive, Rin1 Abl inh inactive, TbMetRS inhib inactive, H9c2 protect inactive and PKA-R2B activ inactive.
Cc1cc2c(c(=O)n1Cc1ccc3c(c1)OCO3)C(c1cccnc1)C(C#N)=C(N)O2 (stereo unspecified) was read as PKA-R1A act inactive, Rin1 Abl inh inactive, TbMetRS inhib inactive, H9c2 protect inactive and PKA-R2B activ inactive.
For O=C(COC(=O)C1COc2ccccc2O1)NC(=O)NC1CCCC1 (stereo unspecified) the results were PKA-R1A act 20.4, Rin1 Abl inh inactive, TbMetRS inhib inactive, H9c2 protect inactive, PKA-R2B activ inactive, R1A FP artifact inactive and PKA-R1A confirm inactive.
COc1ccc2nc(NC(=O)c3ccc(NC(=O)C4CCCO4)cc3)sc2c1 (stereo unspecified) was read as PKA-R1A act 20.4, Rin1 Abl inh inactive, TbMetRS inhib inactive, H9c2 protect inactive, PKA-R2B activ inactive, R1A FP artifact inactive and PKA-R1A confirm inactive.
For COc1ccc(-c2nc(=S)c3ccc4ccccc4c3[nH]2)cc1 the results were PKA-R1A act inactive, Rin1 Abl inh inactive, TbMetRS inhib inactive, H9c2 protect inactive and PKA-R2B activ inactive.
Screening Cc1cc(Br)c(NC(=O)CN2C(=O)NC3(CCOc4ccccc43)C2=O)c(Br)c1 (stereo unspecified) returned PKA-R1A act 20.0, Rin1 Abl inh inactive, TbMetRS inhib inactive, H9c2 protect inactive, PKA-R2B activ inactive, R1A FP artifact inactive and PKA-R1A confirm inactive.
CCOC(=O)c1cc(C(=O)NNC(=O)c2cccc([N+](=O)[O-])c2)c(C)nc1C was read as PKA-R1A act inactive, Rin1 Abl inh inactive, TbMetRS inhib inactive, H9c2 protect inactive and PKA-R2B activ inactive.
For COCCN(C(=O)CSc1nc2nc(C)cc(C)n2n1)c1c(N)n(Cc2ccccc2)c(=O)[nH]c1=O the results were PKA-R1A act 20.0, Rin1 Abl inh inactive, TbMetRS inhib inactive, H9c2 protect inactive, PKA-R2B activ inactive, R1A FP artifact inactive and PKA-R1A confirm inactive.
`CC(C)CNC(=O)C1C(=O)Nc2ccccc2C(=O)N1C(C)(C)C` (stereo unspecified) gave TbMetRS inhib inactive.

Screens (PubChem)
